Only some compounds are listed: those with a hit (about 4.1% of all), similar ones and a draw of the others.
KCNQ1 act: human KCNQ1 channel potentiation or activation. CHO-K1 KCNQ1, thallium flux FluxOR fluorescence; active compounds read high. B-score at 10 µM. actives 0.35% (n = 310,000). P51787. AID 2648;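 active means fluorescence ratio B-score, a plate-corrected score, at least three library SD, with initial intensity B-score within 5 SD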
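Medium – assay buffer, equal DMSO in all wells · Material – CHO-K1 cell line with stable KCNQ1 potassium channel expression · Signal – kinetic FluxOR thallium fluorescence, 10-s 1-Hz baseline, 110-s post-stimulus read · Compound – single concentration per compound, DMSO matched to controls · Schedule – 37 °C overnight plating, 90-min dark dye load, 20-min compound pretreatment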
KCNQ1 inh: inhibitors of human KCNQ1 potassium channel; actives 1.3% (n = 310,000); AID 2642; CHO-K1 KCNQ1, FluxOR thallium flux fluorescence; active compounds read high; P51787; B-score at 10 µM;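 active means compounds whose thallium flux B-score, printed positive for inhibition, exceeds three library SD while starting fluorescence stays within three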;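 further: channel opened by potassium depolarization with thallium stimulus after 20 min compound exposure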
KCNK3 block: human KCNK3 channel inhibition, primary screen | B-score at 10 µM | CHO-KCNK3 thallium flux, FluxOR fluorescence; active compounds read low | AID 602410 | O14649 | actives 0.84% (n = 340,000);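 active means B-score under library mean minus 4 SD, starting fluorescence ratio at most library mean plus 5 SD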;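 further: more negative B-score means stronger inhibition of thallium flux through KCNK3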
Cl transport mod: modulates chloride dependent transport by human KCC2 | KCC2 cells, thallium flux FluoZin-2 fluorescence | actives 2.2% (n = 190,000) | Q9H2X9 | B-score of Tl+ flux slope (higher = more flux/activation; lower = inhibition) at 10 µM;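 active means thallium flux slope and its plate-corrected score both differing from the plate sample mean at a set confidence after two filtering rounds, in either direction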;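 further: slope of fluorescence scaled to starting intensity during 10 to 20 s after thallium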
hERG rescue: hERG (human) protection from proarrhythmic block. activation (rescue from dofetilide block), less the hit threshold, % at 10 µM. CHO-hERG, FluxOR thallium flux, dofetilide IC70 present. actives 0.51% (n = 310,000);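 active means activation above the mean of controls blocked by dofetilide plus 5 SD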;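 further: thallium influx through hERG after potassium depolarization seen as dye fluorescence rise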
KCNK9 block: inhibitors of human KCNK9 two-pore domain potassium channel; B-score at 10 µM; HEK293 KCNK9, FluxOR thallium flux fluorescence; active compounds read low; Q9NPC2; AID 488922; actives 1.2% (n = 310,000);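 active means ratio B-score over 3 SD below the library mean, with starting fluorescence within 5 SD of its mean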;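 further: negative B-score means less thallium flux so channel inhibition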
Target sequence (Q9NPC2 whole entry, looked up, the tested form may be a part): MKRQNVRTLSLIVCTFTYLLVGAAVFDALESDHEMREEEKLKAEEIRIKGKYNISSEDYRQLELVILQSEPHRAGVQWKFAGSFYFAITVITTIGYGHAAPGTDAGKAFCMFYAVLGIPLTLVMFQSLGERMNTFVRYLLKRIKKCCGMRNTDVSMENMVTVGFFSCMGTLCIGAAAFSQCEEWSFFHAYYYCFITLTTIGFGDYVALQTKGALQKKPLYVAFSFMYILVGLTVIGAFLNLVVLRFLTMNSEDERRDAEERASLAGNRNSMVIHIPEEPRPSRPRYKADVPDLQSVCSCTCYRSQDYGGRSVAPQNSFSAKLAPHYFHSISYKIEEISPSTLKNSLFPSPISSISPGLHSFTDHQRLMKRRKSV
Numbers without * were called inactive; i = inactive; . = no result shown.

SMILES | KCNQ1 act | KCNQ1 inh | KCNK3 block | Cl transport mod | hERG rescue | KCNK9 block
Cc1cccc(C(=O)NCC(=O)N2CCN(c3ccccn3)CC2)c1 | . | . | i | . | . | .
COc1cc2ccccc2cc1C(=O)N(CCN(C)C)c1nc2c(C)cccc2s1 | i | i | i | . | -5.5 | i
O=C(c1ccc(-c2ccccc2Cl)o1)N1CCC1 | . | . | i | . | . | .
Cc1cccc(C)c1NC(=S)NC(=O)c1ccc(Br)o1 | 27* | i | i | 192* | 25.3* | i
CC(=O)c1cc2ccc(O)cc2oc1=O | i | 7* | i | i | -19.5 | i
CCOc1ccc(-n2c(-c3ccc(Br)cc3)c[n+]3c2CCCCC3)cc1 | i | 8* | i | -0.442 | -22.6 | i
C=C(C)C1CC=C(C)/C(=N/NC(=O)c2ccc(NC(=O)c3cccc(C)c3)cc2)C1 (stereo not given) | i | i | i | 1.18 | -9.2 | i
COc1ccc(/C=N/Nc2ccc([N+](=O)[O-])cc2)cc1O | i | i | i | . | -6.0 | i
COC(=O)CCCC(=O)N1CCCC(C(=O)c2ccccc2SC)C1 (stereo not given) | i | i | i | . | -8.4 | i
CCSC1=C(C#N)C2(CCCCC2)C2=C(CC(C)(C)CC2=O)N1 | i | i | i | -1.06 | -1.6 | i
CCCCc1nc2ccccc2c(=O)n1NC(=O)c1c(O)c2c(n(CC(C)C)c1=O)CCCC2 | i | 6* | i | -2.18 | -3.9 | i
CCc1ccc(NC(=O)C(=O)NNC(=O)c2ccc(OC)cc2)cc1 | 77* | i | i | . | 36.1* | i
CN(C)CCN(C(=O)c1cccc2ccccc12)c1nc2cc3c(cc2s1)OCO3 | i | 6* | i | . | -21.4 | i
N#Cc1nc(Cc2cccc3ccccc23)oc1N1CCCCC1 | i | 6* | i | -6.15* | -7.8 | i
C/C=C(/C)C(=O)O[C@@H]1c2c(ccc3ccc(=O)oc23)OC(C)(C)[C@@H]1OC(=O)/C(C)=C\C | i | i | i | -1.22 | -5.8 | -7.38*
O=C1C(Cl)=C(N2CCOCC2)C(=O)N1c1cccc(C(F)(F)F)c1 | i | i | i | . | -6.0 | i
Cc1noc(C)c1NC(=O)N(C)C[C@H]1Oc2ccc(NS(=O)(=O)c3cn(C)cn3)cc2C(=O)N([C@H](C)CO)C[C@@H]1C | . | . | i | . | . | .
CCCn1nnnc1NC(=O)c1ccc2ccccc2c1 | i | i | i | 15.9* | -4.3 | i
COc1cc(/C=C/C(=O)c2ccc3c(c2)OCO3)cc(Cl)c1O | i | 6* | i | . | -11.8 | -7.04*
Cc1ccc(C)c(NC(=S)NNC(=O)c2csc(C(C)C)c2)c1 | i | i | i | 13.5* | -13.6 | i
COc1ccccc1-n1c(=S)sc2c(=O)n(Cc3ccco3)c(SC)nc21 | i | 9* | i | -2.3 | -13.4 | i
CCc1c(O)nc(SCC(=O)Nc2ccc(OC)cc2)n(C2CCCCC2)c1=O | i | i | i | . | -16.2 | i
O=[N+]([O-])c1c(C(Cl)Cl)nn(-c2ccccc2)c1N1CCCC1 | i | i | i | -0.923 | -13.7 | i
CCc1cc(=O)[nH]c(SCc2ccc(C)cc2)n1 | i | i | i | -2.51 | 4.9* | i
Cc1cc(NC(=O)CSc2nc(-c3ccccc3Cl)nc3c2c(=O)n(C)c(=O)n3C)no1 | i | i | i | 0.0759 | 5.4* | i
O=C(Oc1ccc(Cl)c2cccnc12)c1cccc([N+](=O)[O-])c1 | i | i | i | 1.63 | -2.5 | i
CCNC(=S)N/N=C1\C(=O)c2cccc3cccc1c23 | 9* | i | i | 24.1* | 7.9* | i
Cc1ccc(Nc2nnc(-c3ccc(N4CCOCC4)c([N+](=O)[O-])c3)c3ccccc23)cc1 | i | 7* | i | -1.83 | -9.9 | i
O=C(NCC1CCCCC1)c1cc(S(=O)(=O)N2CCOCC2)ccc1F | . | . | i | . | . | .

Screens deposited in PubChem by several laboratories.
